Laboratory results taken from ChEMBL document CHEMBL1151927, “CSI-FID: high throughput label-free detection of DNA binding molecules” (Bioorg Med Chem Lett, 2009).
Calls of active or inactive are those of the source. The calls are words filed in the database; no cut-off is given here.

Legend:
Type in all cases: nucleic-acid assay
[1] = system: Nucleic Acid; assay: Displacement of ethidium bromide from DNA TGAATAA region at 3 uM by […] analysis
Summary of the method: (§1)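 CSI microarray of hairpinned dsDNA probes covering all 9 bp permutations. The array was incubated 1 h with 6 μM EtBr in binding buffer (100mM NaCl, 100mM Tris pH 8.0). Unlabeled ligand (3 μM) was then added to the EtBr solution for a further 1 h to reach equilibrium. Per-feature ratio of displaced to undisplaced EtBr fluorescence, expressed as FD = 1−(1−Rseq)/(1−RMax).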

[2] = system: Nucleic Acid; assay: Displacement of ethidium bromide from DNA TTAA region by […] analysis; summary of the method: as §1
[3] = system: Nucleic Acid; assay: Displacement of ethidium bromide from minor groove region of DNA at 3 uM by […] analysis; summary of the method: as §1
[4] = system: Nucleic Acid; assay: Displacement of ethidium bromide from DNA AAAA region by […] analysis; summary of the method: as §1
[5] = system: Nucleic Acid; assay: Displacement of ethidium bromide from DNA TAGAATA region at 3 uM by […] analysis; summary of the method: as §1
[6] = system: Nucleic Acid; assay: Displacement of ethidium bromide from DNA TAAA region by […] analysis; summary of the method: as §1
[7] = system: Nucleic Acid; assay: Displacement of ethidium bromide from DNA TATTAGA region at 3 uM by […] analysis; summary of the method: as §1
[8] = system: Nucleic Acid; assay: Displacement of ethidium bromide from DNA ATAA region by […] analysis; summary of the method: as §1
[9] = system: Nucleic Acid; assay: Displacement of ethidium bromide from DNA AAAT region by […] analysis; summary of the method: as §1
[10] = system: Nucleic Acid; assay: Displacement of ethidium bromide from DNA AATA region by […] analysis; summary of the method: as §1
[11] = molecular target: Nucleic Acid; assay: Binding affinity to minor groove region of DNA
[12] = system: Nucleic Acid; assay: Displacement of ethidium bromide from DNA ATTA region by […] analysis; summary of the method: as §1
[13] = system: Nucleic Acid; assay: Displacement of ethidium bromide from DNA TATA region by […] analysis; summary of the method: as §1
[14] = system: Nucleic Acid; assay: Displacement of ethidium bromide from DNA ATAT region by […] analysis; summary of the method: as §1

## Cn1cc(NC(=O)c2cc(NC(=O)CNC(=N)N)cn2C)cc1C(=O)NCCC(=N)N [NETROPSIN]
[1]
  Activity: Active
[2]
  Activity: Active
[3]
  Activity: Active
[4]
  Activity: Active
[5]
  Activity: Active
[6]
  Activity: Active
[7]
  Activity: Active
[8]
  Activity: Active
[9]
  Activity: Active
[10]
  Activity: Active
[11]
  Kd: 1 nM
[12]
  Activity: Active
[13]
  Activity: Active
[14]
  Activity: Active
